In ChEMBL document CHEMBL3272290, “Contragestational agents. 1. Steroidal O-aryloximes” (J Med Chem, 1977) one finds Activity, inhibition and minimal effective dose data, which are given here for 7 compounds.

Calls of active or inactive are those of the source. The calls are words filed in the database; no cut-off is given here. Bounds are passed on as bounds.

In series [1] the test system is Rattus norvegicus. In words: Antifertility activity in Wistar rat assessed as inhibition of preimplantive gestation by measuring resorptions at 5 mg/kg, po administered in days 9 to 12 of pregnancy measured on day 21. It is filed as functional. Details: scale not given: the % may be the effect or the level left. In a few lines: (§1)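 Groups of five pregnant female Wistar-derived rats dosed orally on days 9–12 of pregnancy, in sesame oil at 0.5 mL per 200 g body weight. Read-out was the percentage of resorptions.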

Series [2] deals with Oryctolagus cuniculus. In words: Antiestrogenic activity in rabbit at 10 to 100 mg/kg. It is filed as functional, organism-based.
The test system of series [3] is Oryctolagus cuniculus. Description: Androgenic activity in rabbit at 10 to 100 mg/kg. It is filed as functional, organism-based.
The test system of series [4] is Rattus norvegicus. Description: Progestational activity in rat at 10 to 100 mg/kg. It counts as functional, organism-based.
The subject of series [5] is Oryctolagus cuniculus. Description: Toxicity in rabbit assessed as adverse effect at 10 to 100 mg/kg. It counts as organism-based. Details: dose 10-100 mg/kg. The conditions noted are these: in vivo.
Series [6] relates to Rattus norvegicus. Description: Androgenic activity in rat at 10 to 100 mg/kg. It is filed as functional, organism-based.
In series [7] the test system is Oryctolagus cuniculus. In words: Antiandrogenic activity in rabbit at 10 to 100 mg/kg. It counts as functional, organism-based.
For series [8], the system named is Rattus norvegicus. Description: Antifertility activity in Wistar rat assessed as inhibition of preimplantive gestation by measuring resorptions at 2.5 mg/kg, po administered in day 11 of pregnancy measured on day 21. It counts as functional, organism-based. Details: dose 2.5 mg/kg.
Series [9] concerns Rattus norvegicus. In words: Toxicity in rat assessed as adverse effect at 10 to 100 mg/kg. The conditions noted are these: in vivo. It is filed as organism-based. Details: dose 10-100 mg/kg.
Series [10] has as its system Rattus norvegicus. In words: Androgenic activity in po dosed castrate immature Wistar rat assessed as dose required to produce significant increase in ventral prostate weight administered qd for 7 days. It counts as functional. The note with it: Prostate gland, 168 h, read-out: MED. In a few lines: (§2)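 Castrated immature rats dosed orally once a day for 7 days, in sesame oil at 0.2 mL per dose. Read-out was ventral prostate weight. Potency is expressed relative to 17-methyltestosterone. MED is the smallest tested dose giving a significant rise in ventral prostate weight.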

The subject of series [11] is Rattus norvegicus. In words: Estrogenic activity in rat at 10 to 100 mg/kg. It is filed as functional, organism-based.
Series [12] concerns Rattus norvegicus. Description: Antifertility activity in Wistar rat assessed as inhibition of preimplantive gestation by measuring resorptions at 5 mg/kg, po administered in days 1 to 6 of pregnancy measured on day 21. It is filed as functional, organism-based. Details: dose 5 mg/kg.
In series [13] the test system is Oryctolagus cuniculus. Description: Antiprogestational activity in rabbit at 10 to 100 mg/kg. It is filed as functional, organism-based.
Series [14] relates to Rattus norvegicus. In words: Antiprogestational activity in rat at 10 to 100 mg/kg. It counts as functional, organism-based.
In series [15] the test system is Rattus norvegicus. Description: Antifertility activity in Wistar rat assessed as inhibition of preimplantive gestation by measuring resorptions at 2.5 mg/kg, po administered in days 9 to 12 of pregnancy measured on day 21. It counts as functional. Details: scale not given: the % may be the effect or the level left. The method, boiled down: as §1
In series [16] the test system is Rattus norvegicus. In words: Antiandrogenic activity in rat at 10 to 100 mg/kg. It counts as functional, organism-based.
Series [17] concerns Oryctolagus cuniculus. Description: Progestational activity in rabbit at 10 to 100 mg/kg. It counts as functional, organism-based.
Series [18] concerns Rattus norvegicus. In words: Antiestrogenic activity in rat at 10 to 100 mg/kg. It counts as functional, organism-based.
The test system of series [19] is Oryctolagus cuniculus. In words: Estrogenic activity in rabbit at 10 to 100 mg/kg. It counts as functional, organism-based.
For series [20], the system named is Rattus norvegicus. Description: Antifertility activity in Wistar rat assessed as inhibition of preimplantive gestation by measuring resorptions at 50 mg/kg, po administered in days 9 to 12 of pregnancy measured on day 21. It is filed as functional. Details: scale not given: the % may be the effect or the level left. The method, boiled down:
as §1

Series [21] relates to Rattus norvegicus. In words: Antifertility activity in Wistar rat assessed as inhibition of preimplantive gestation by measuring resorptions at 10 mg/kg, po administered in days 9 to 12 of pregnancy measured on day 21. It counts as functional. Details: scale not given: the % may be the effect or the level left. In a few lines: as §1
Series [22] relates to Rattus norvegicus. Description: Androgenic activity in castrate immature Wistar rat at 10 mg/kg, po qd for 7 days relative to 17-methyl-testosterone. It counts as functional. The method, boiled down: as §2
In series [23] the test system is Rattus norvegicus. In words: Androgenic activity in castrate immature Wistar rat at 2.5 mg/kg, po qd for 7 days relative to 17-methyl-testosterone. It counts as functional. In a few lines: as §2
The subject of series [24] is Rattus norvegicus. Description: Antifertility activity in Wistar rat assessed as inhibition of preimplantive gestation by measuring resorptions at 36 mg/kg, po administered in days 9 to 12 of pregnancy measured on day 21. It counts as functional. Details: scale not given: the % may be the effect or the level left. In a few lines: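 Given orally in sesame oil (0.5 mL per 200 g body weight) to groups of five female Wistar-derived rats on days 9–12 of pregnancy. Outcome scored as percent resorptions.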

`C[C@]12CC/C(=N\Oc3ccc([N+](=O)[O-])cc3)C[C@@H]1CC[C@@H]1[C@@H]2CC[C@]2(C)C(=O)CC[C@@H]12`: in the series with Rattus norvegicus [1], the Activity is given as 100%.
As to `CC(=O)O[C@H]1CC[C@H]2[C@@H]3CC[C@H]4C/C(=N/Oc5ccc([N+](=O)[O-])cc5)[C@H](Cl)C[C@]4(C)[C@H]3CC[C@]12C` [NISTERIME ACETATE], the result in the series with Oryctolagus cuniculus [2], in the series on Oryctolagus cuniculus [3], in the series with Rattus norvegicus [4], in the series with Rattus norvegicus [6], with Oryctolagus cuniculus [7] and in the series with Rattus norvegicus [11] was inactive. Further, the outcome in the series on Oryctolagus cuniculus [13], in the series with Rattus norvegicus [14], in the series on Rattus norvegicus [16], in the series with Oryctolagus cuniculus [17], in the series on Rattus norvegicus [18] and in the series with Oryctolagus cuniculus [19] was inactive. Moreover, the values for the Activity result with Oryctolagus cuniculus [5], with Rattus norvegicus [9] and in the series with Rattus norvegicus [15] were “Non-toxic”, “Non-toxic” and 100%, respectively. Also, the inhibition entry in the series with Rattus norvegicus [8] and in the series on Rattus norvegicus [12] was “Active” each time. In the series on Rattus norvegicus [10], the minimal effective dose was above 90 mg/kg.
For `C[C@]12CC/C(=N\Oc3ccc([N+](=O)[O-])cc3C(F)(F)F)C[C@@H]1CC[C@@H]1[C@@H]2CC[C@]2(C)[C@@H](O)CC[C@@H]12`, the Activity with Rattus norvegicus [20] is given as 0%.
For the compound `C[C@]12C[C@@H](Cl)/C(=N\Oc3ccc([N+](=O)[O-])cc3)C[C@@H]1CC[C@@H]1[C@@H]2CC[C@]2(C)[C@@H](O)CC[C@@H]12`, the Activity in the series on Rattus norvegicus [1] is listed as 100%.
With `C[C@]12CC[C@H]3[C@@H](CCC4=C/C(=N/Oc5ccc([N+](=O)[O-])cc5[N+](=O)[O-])CC[C@@]43C)[C@@H]1CC[C@@H]2O`, the Activity was found to be 80.8% in the series on Rattus norvegicus [21] and 80% in the series on Rattus norvegicus [22]. The minimal effective dose with Rattus norvegicus [10] worked out at 1.5 mg/kg.
Take `CC(=O)O[C@H]1CC[C@H]2[C@@H]3CC[C@H]4C/C(=N/Oc5ccc([N+](=O)[O-])cc5)CC[C@]4(C)[C@H]3CC[C@]12C`: the Activity is reported as 2.5% with Rattus norvegicus [23] and 96.6% in the series on Rattus norvegicus [15]. For the same compound, in the series on Rattus norvegicus [10], the minimal effective dose came out at 30 mg/kg.
On to `C[C@]12CC/C(=N\Oc3ccc([N+](=O)[O-])cc3)C[C@@H]1CC[C@@H]1[C@@H]2CC[C@]2(C)/C(=N/O)CC[C@@H]12`, for which the Activity with Rattus norvegicus [24] is listed as 0%.
